Measurements taken from ChEMBL document CHEMBL1828552, “Synthesis and studies of novel 2-(4-cyano-3-trifluoromethylphenyl amino)-4-(quinoline-4-yloxy)-6-(piperazinyl/piperidinyl)-s-triazines as potential antimicrobial, antimycobacterial and anticancer agents” (2011).
≈ marks a conversion by molar mass, not a printed value.

What was measured:
Klebsiella pneumoniae [1] = assay: Antibacterial activity against 10^5 CFU/mL Klebsiella pneumoniae MTCC 109 after 24 hrs by agar streak dilution method; type: functional; conditions: MTCC 109, 24 h
In short: (§1)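 Agar streak dilution. Stock 100 µg/mL in DMSO; graded amounts were mixed into molten nutrient agar and poured at 4–5 mm depth. Plates carried serial dilutions over […]. About 10⁵ CFU/mL of each bacterium was applied, and plates were incubated at 37 ± 1 °C for 24 h. MIC was read from the dilution series.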

Staphylococcus aureus [2] = assay: Antibacterial activity against 10^5 CFU/mL Staphylococcus aureus MTCC 96 after 24 hrs by disc diffusion technique; type: functional
In short: (§2)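 Disc diffusion on Mueller–Hinton agar poured 5 mm deep. The surface was swabbed with a 10⁵ CFU/mL […] suspension. Filter-paper discs 6.25 mm in diameter were soaked in compound in DMSO and placed on the agar. Plates were incubated 24 h at 37 ± 1 °C, and the inhibition zone was measured in mm. A DMSO disc served as blank.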

Bacillus cereus [3] = assay: Antibacterial activity against 10^5 CFU/mL Bacillus cereus MTCC 619 after 24 hrs by agar streak dilution method; type: functional; conditions: MTCC 619, 24 h; in short: as §1
Escherichia coli [4] = assay: Antibacterial activity against 10^5 CFU/mL Escherichia coli MTCC 739 after 24 hrs by disc diffusion technique; type: functional; in short: as §2
Candida albicans [5] = assay: Antifungal activity against 10^5 CFU/mL Candida albicans MTCC 183 after 48 hrs by disc diffusion technique; type: functional
Salmonella typhi [6] = assay: Antibacterial activity against 10^5 CFU/mL Salmonella typhi MTCC 733 after 24 hrs by agar streak dilution method; type: functional, Salmonella enterica subsp. enterica serovar Typhi; conditions: Salmonella enterica, MTCC 733, 24 h
Candida albicans [7] = assay: Antifungal activity against 10^5 CFU/mL Candida albicans MTCC 183 after 48 hrs by agar streak dilution method; type: functional; conditions: MTCC 183, 48 h
In short: (§3)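 Agar streak dilution for fungi. Stock 100 µg/mL in DMSO; graded amounts were mixed into molten Sabouraud dextrose agar and poured at 4–5 mm depth. Serial dilutions ran over […]. About 10⁵ CFU/mL inoculum was applied, with incubation at 37 ± 1 °C for 48 h. MIC was read from the dilution series.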

Escherichia coli [8] = assay: Antibacterial activity against 10^5 CFU/mL Escherichia coli MTCC 739 after 24 hrs by agar streak dilution method; type: functional; conditions: MTCC 739, 24 h; in short: as §1
Pseudomonas aeruginosa [9] = assay: Antibacterial activity against 10^5 CFU/mL Pseudomonas aeruginosa MTCC 741 after 24 hrs by disc diffusion technique; type: functional; in short: as §2
Proteus vulgaris [10] = assay: Antibacterial activity against 10^5 CFU/mL Proteus vulgaris MTCC 1771 after 24 hrs by disc diffusion technique; type: functional; in short: as §2
Pseudomonas aeruginosa [11] = assay: Antibacterial activity against 10^5 CFU/mL Pseudomonas aeruginosa MTCC 741 after 24 hrs by agar streak dilution method; type: functional; conditions: MTCC 741, 24 h; in short: as §1
Aspergillus fumigatus [12] = assay: Antifungal activity against 10^5 CFU/mL Aspergillus fumigatus MTCC 343 after 48 hrs by disc diffusion technique; type: functional
Aspergillus niger [13] = assay: Antifungal activity against 10^5 CFU/mL Aspergillus niger MTCC 282 after 48 hrs by disc diffusion technique; type: functional
Aspergillus clavatus [14] = assay: Antifungal activity against 10^5 CFU/mL Aspergillus clavatus MTCC 1323 after 48 hrs by disc diffusion technique; type: functional
Klebsiella pneumoniae [15] = assay: Antibacterial activity against 10^5 CFU/mL Klebsiella pneumoniae MTCC 109 after 24 hrs by disc diffusion technique; type: functional; in short: as §2
Aspergillus clavatus [16] = assay: Antifungal activity against 10^5 CFU/mL Aspergillus clavatus MTCC 1323 after 48 hrs by agar streak dilution method; type: functional; conditions: MTCC 1323, 48 h; in short: as §3
Shigella flexneri [17] = assay: Antibacterial activity against 10^5 CFU/mL Shigella flexneri MTCC 1457 after 24 hrs by agar streak dilution method; type: functional; conditions: MTCC 1457, 24 h; in short: as §1
Shigella flexneri [18] = assay: Antibacterial activity against 10^5 CFU/mL Shigella flexneri MTCC 1457 after 24 hrs by disc diffusion technique; type: functional; in short: as §2
Staphylococcus aureus [19] = assay: Antibacterial activity against 10^5 CFU/mL Staphylococcus aureus MTCC 96 after 24 hrs by agar streak dilution method; type: functional; conditions: MTCC 96, 24 h; in short: as §1
Bacillus cereus [20] = assay: Antibacterial activity against 10^5 CFU/mL Bacillus cereus MTCC 619 after 24 hrs by disc diffusion technique; type: functional; in short: as §2
Salmonella typhi [21] = assay: Antibacterial activity against 10^5 CFU/mL Salmonella typhi MTCC 733 after 24 hrs by disc diffusion technique; type: functional, Salmonella enterica subsp. enterica serovar Typhi
In short: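 Disc diffusion. Mueller-Hinton agar autoclaved 120 °C 30 min, poured 5 mm deep. Surface swabbed with 10⁵ CFU/mL suspension […]. 6.25 mm filter-paper discs soaked in compound in DMSO; DMSO-only disc as blank. Incubated 37 ± 1 °C, 24 h for bacteria or 48 h for fungi. Ciprofloxacin and ketoconazole discs as reference drugs. Inhibition zone measured in mm.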

DU-145 = assay: Cytotoxicity against […] human DU145 cells after 48 hrs by SRB assay; type: functional; conditions: DU-145, 48 h
In short: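 SRB assay in DU-145 cells grown in RPMI 1640 with 10% FBS and 2 mM L-glutamine. Cells were plated and held 24 h before addition of four 10-fold concentrations. After 48 h, cells were TCA-fixed, stained with 0.4% SRB and read at 540 nm. GI50, TGI and LC50 were derived against time-zero and control wells; each value is the mean of three experiments.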

Aspergillus fumigatus [22] = assay: Antifungal activity against 10^5 CFU/mL Aspergillus fumigatus MTCC 343 after 48 hrs by agar streak dilution method; type: functional; conditions: MTCC 343, 48 h; in short: as §3
Proteus vulgaris [23] = assay: Antibacterial activity against 10^5 CFU/mL Proteus vulgaris MTCC 1771 after 24 hrs by agar streak dilution method; type: functional; conditions: MTCC 1771, 24 h; in short: as §1
Aspergillus niger [24] = assay: Antifungal activity against 10^5 CFU/mL Aspergillus niger MTCC 282 after 48 hrs by agar streak dilution method; type: functional; conditions: MTCC 282, 48 h; in short: as §3

Structure (SMILES)	MIC (Klebsiella pneumoniae [1]) [µg/mL]	inhibition zone (IZ) (Staphylococcus aureus [2]) [mm]	MIC (Bacillus cereus [3]) [µg/mL]	inhibition zone (IZ) (Escherichia coli [4]) [mm]	inhibition zone (IZ) (Candida albicans [5]) [mm]	MIC (Salmonella typhi [6]) [µg/mL]	MIC (Candida albicans [7]) [µg/mL]	MIC (Escherichia coli [8]) [µg/mL]	inhibition zone (IZ) (Pseudomonas aeruginosa [9]) [mm]	inhibition zone (IZ) (Proteus vulgaris [10]) [mm]	MIC (Pseudomonas aeruginosa [11]) [µg/mL]	inhibition zone (IZ) (Aspergillus fumigatus [12]) [mm]	inhibition zone (IZ) (Aspergillus niger [13]) [mm]	inhibition zone (IZ) (Aspergillus clavatus [14]) [mm]	inhibition zone (IZ) (Klebsiella pneumoniae [15]) [mm]	MIC (Aspergillus clavatus [16]) [µg/mL]	MIC (Shigella flexneri [17]) [µg/mL]	inhibition zone (IZ) (Shigella flexneri [18]) [mm]	GI50 (DU-145) [µM]	TGI (DU-145) [µM]	also measured
CN1CCN(c2nc(Nc3ccc(C#N)c(C(F)(F)F)c3)nc(Oc3ccnc4ccccc34)n2)CC1	100 (≈ 197 µM)	<10	100 (≈ 197 µM)	<10	<10	100 (≈ 197 µM)	100 (≈ 197 µM)	100 (≈ 197 µM)	14	<10	100 (≈ 197 µM)	<10	<10	<10	<10	100 (≈ 197 µM)	100 (≈ 197 µM)	11	51.2	> 100	MIC (Staphylococcus aureus [19]): 100 µg/mL (≈ 197 µM); inhibition zone (IZ) (Bacillus cereus [20]): <10 mm; inhibition zone (IZ) (Salmonella typhi [21]): 13 mm; LC50 (concentration giving 50% net cell kill relative to time zero) (DU-145): > 100 µM; MIC (Aspergillus fumigatus [22]): 100 µg/mL (≈ 197 µM); MIC (Proteus vulgaris [23]): 100 µg/mL (≈ 197 µM); MIC (Aspergillus niger [24]): 100 µg/mL (≈ 197 µM)
CCN1CCN(c2nc(Nc3ccc(C#N)c(C(F)(F)F)c3)nc(Oc3ccnc4ccccc34)n2)CC1	100 (≈ 192 µM)	13	100 (≈ 192 µM)	13	12	100 (≈ 192 µM)	100 (≈ 192 µM)	100 (≈ 192 µM)	16	<10	100 (≈ 192 µM)	<10	<10	<10	<10	100 (≈ 192 µM)	100 (≈ 192 µM)	13	86.6	> 100	MIC (Staphylococcus aureus [19]): 100 µg/mL (≈ 192 µM); inhibition zone (IZ) (Bacillus cereus [20]): 14 mm; inhibition zone (IZ) (Salmonella typhi [21]): 15 mm; LC50 (concentration giving 50% net cell kill relative to time zero) (DU-145): > 100 µM; MIC (Aspergillus fumigatus [22]): 100 µg/mL (≈ 192 µM); MIC (Proteus vulgaris [23]): 100 µg/mL (≈ 192 µM); MIC (Aspergillus niger [24]): 100 µg/mL (≈ 192 µM)
N#Cc1ccc(Nc2nc(Oc3ccnc4ccccc34)nc(N3CCN(c4ccccc4Cl)CC3)n2)cc1C(F)(F)F	12.5 (≈ 20.7 µM)	25	12.5 (≈ 20.7 µM)	22	20	50 (≈ 82.9 µM)	100 (≈ 166 µM)	50 (≈ 82.9 µM)	23	23	50 (≈ 82.9 µM)	21	21	20	26	100 (≈ 166 µM)	50 (≈ 82.9 µM)	21	92.6	> 100	MIC (Staphylococcus aureus [19]): 12.5 µg/mL (≈ 20.7 µM); inhibition zone (IZ) (Bacillus cereus [20]): 24 mm; inhibition zone (IZ) (Salmonella typhi [21]): 23 mm; LC50 (concentration giving 50% net cell kill relative to time zero) (DU-145): > 100 µM; MIC (Aspergillus fumigatus [22]): 100 µg/mL (≈ 166 µM); MIC (Proteus vulgaris [23]): 100 µg/mL (≈ 166 µM); MIC (Aspergillus niger [24]): 100 µg/mL (≈ 166 µM)
N#Cc1ccc(Nc2nc(Oc3ccnc4ccccc34)nc(N3CCN(c4cccc(Cl)c4Cl)CC3)n2)cc1C(F)(F)F	12.5 (≈ 19.6 µM)	28	6.25 (≈ 9.8 µM)	23	23	12.5 (≈ 19.6 µM)	50 (≈ 78.4 µM)	50 (≈ 78.4 µM)	23	25	25 (≈ 39.2 µM)	25	24	21	24	50 (≈ 78.4 µM)	12.5 (≈ 19.6 µM)	24	> 100	> 100	MIC (Staphylococcus aureus [19]): 6.25 µg/mL (≈ 9.8 µM); inhibition zone (IZ) (Bacillus cereus [20]): 28 mm; inhibition zone (IZ) (Salmonella typhi [21]): 25 mm; LC50 (concentration giving 50% net cell kill relative to time zero) (DU-145): > 100 µM; MIC (Aspergillus fumigatus [22]): 25 µg/mL (≈ 39.2 µM); MIC (Proteus vulgaris [23]): 12.5 µg/mL (≈ 19.6 µM); MIC (Aspergillus niger [24]): 25 µg/mL (≈ 39.2 µM)
N#Cc1ccc(Nc2nc(Oc3ccnc4ccccc34)nc(N3CCCCC3)n2)cc1C(F)(F)F	100 (≈ 203 µM)	11	100 (≈ 203 µM)	<10	12	100 (≈ 203 µM)	100 (≈ 203 µM)	100 (≈ 203 µM)	<10	14	100 (≈ 203 µM)	<10	12	14	15	100 (≈ 203 µM)	100 (≈ 203 µM)	<10	94.9	> 100	MIC (Staphylococcus aureus [19]): 100 µg/mL (≈ 203 µM); inhibition zone (IZ) (Bacillus cereus [20]): 14 mm; inhibition zone (IZ) (Salmonella typhi [21]): 12 mm; LC50 (concentration giving 50% net cell kill relative to time zero) (DU-145): > 100 µM; MIC (Aspergillus fumigatus [22]): 100 µg/mL (≈ 203 µM); MIC (Proteus vulgaris [23]): 100 µg/mL (≈ 203 µM); MIC (Aspergillus niger [24]): 100 µg/mL (≈ 203 µM)
COc1cccc2c1C(=O)c1c(O)c3c(c(O)c1C2=O)C[C@@](O)(C(=O)CO)C[C@@H]3O[C@H]1C[C@H](N)[C@H](O)[C@H](C)O1 [DOXORUBICIN]																			< 0.1	> 100	
